High-throughput results as filed in PubChem BioAssay.
In the library only some 3.8% were active in any assay of this set; here they are far more common.
Kir21 inh: inhibitors of mouse Kir2.1 inward-rectifier potassium channel; Inward rectifier potassium channel 2 (Mus musculus), P35561; HEK293-Kir2.1, FluxOR thallium flux fluorescence; stronger effect = lower value; 310,000 tested, 0.85% active; B-score at 10 µM;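 active means fluorescence ratio B-score at or below minus 3 SD of library scores, with starting-brightness B-score within 2 SD, cut at about -4.2 in these data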;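 further: channel flux triggered by added potassium and thallium sulfate stimulus; B-score of peak minus minimum fluorescence over baseline after thallium stimulus; more negative B-score means stronger Kir2.1 block with less thallium influx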
KCNQ1 block: inhibitors of human KCNQ1 channel, primary screen, cell-based, thallium flux, high-throughput; AID 2642, 2010; 310,000 tested, 1.3% active; CHO-K1 KCNQ1, FluxOR thallium flux fluorescence; stronger effect = higher value; B-score at 10 µM; Potassium voltage-gated channel subfamily KQT member 1 (Homo sapiens), P51787;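 active means compounds whose thallium flux B-score, printed positive for inhibition, exceeds three library SD while starting fluorescence stays within three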;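 further: channel opened by potassium depolarization with thallium stimulus after 20 min compound exposure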
Target sequence (P51787 whole entry, looked up): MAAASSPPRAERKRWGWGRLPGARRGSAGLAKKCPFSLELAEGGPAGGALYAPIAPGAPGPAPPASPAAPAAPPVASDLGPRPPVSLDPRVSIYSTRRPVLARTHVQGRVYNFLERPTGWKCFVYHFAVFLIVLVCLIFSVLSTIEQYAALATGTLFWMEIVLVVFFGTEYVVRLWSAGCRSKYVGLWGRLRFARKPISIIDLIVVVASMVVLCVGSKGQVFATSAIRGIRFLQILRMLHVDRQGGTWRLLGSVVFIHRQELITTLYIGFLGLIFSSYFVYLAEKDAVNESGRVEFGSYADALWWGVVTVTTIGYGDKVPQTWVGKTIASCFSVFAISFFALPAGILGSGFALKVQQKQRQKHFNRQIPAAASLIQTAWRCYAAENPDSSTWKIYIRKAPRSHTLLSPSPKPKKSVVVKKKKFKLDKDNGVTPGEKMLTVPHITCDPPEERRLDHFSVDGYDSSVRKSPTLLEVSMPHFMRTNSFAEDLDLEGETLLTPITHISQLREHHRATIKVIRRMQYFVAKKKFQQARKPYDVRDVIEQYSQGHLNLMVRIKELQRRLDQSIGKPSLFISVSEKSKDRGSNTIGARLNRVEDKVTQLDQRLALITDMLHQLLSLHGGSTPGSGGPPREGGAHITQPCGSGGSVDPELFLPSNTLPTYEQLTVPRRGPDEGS
hERG rescue: hERG rescue from dofetilide block, primary screen, cell-based, CHO-hERG, FluxOR thallium flux, dofetilide IC70 | activation (rescue from dofetilide block), less the hit threshold, % at 10 µM | 310,000 tested, 0.51% active | AID 1511, 2009 | Voltage-gated inwardly rectifying potassium channel KCNH2 (Homo sapiens), Q12809 | dofetilide IC70 present;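 active means activation above the mean of controls blocked by dofetilide plus 5 SD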;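 further: thallium influx through hERG after potassium depolarization seen as dye fluorescence rise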
KCNQ1 pot: potentiators or activators of KCNQ1 channel, primary screen, cell-based, thallium flux, high-throughput; Potassium voltage-gated channel subfamily KQT member 1 (Homo sapiens), P51787; CHO-K1 KCNQ1, thallium flux FluxOR fluorescence; stronger effect = higher value; B-score at 10 µM; 310,000 tested, 0.35% active; AID 2648, 2010;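 active means fluorescence ratio B-score, a plate-corrected score, at least three library SD, with initial intensity B-score within 5 SD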
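System: Stable KCNQ1 CHO-K1 line | Incubation: 90 min dye loading and 20 min compound exposure, both at room temperature | Measure: Ratio B score | Medium: Assay buffer for compound exposure, DMSO matched across wells | Compound dosing: Single-concentration screen | Probe or stimulus: K+/Tl+ depolarizing stimulus | Measured by: Kinetic FluxOR fluorescence, 10 s baseline plus 110 s post-stimulus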
KCNK9 block: KCNK9 potassium channel inhibitors, primary screen, HEK293 cells, thallium flux. Potassium channel subfamily K member 9 (Homo sapiens), Q9NPC2. FluxOR thallium flux fluorescence; stronger effect = lower value. B-score at 10 µM. 310,000 tested, 1.2% active. AID 488922, 2010;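 active means ratio B-score over 3 SD below the library mean, with starting fluorescence within 5 SD of its mean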;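 further: negative B-score means less thallium flux so channel inhibition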
KCNK3 inh: human KCNK3 channel inhibitors, primary screen, CHO cells, FluxOR thallium flux, B-score | Potassium channel subfamily K member 3 (Homo sapiens), O14649 | FluxOR fluorescence; stronger effect = lower value | B-score at 10 µM | 340,000 tested, 0.84% active;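 active means B-score under library mean minus 4 SD, starting fluorescence ratio at most library mean plus 5 SD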;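 further: more negative B-score means stronger inhibition of thallium flux through KCNK3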
KCNK9 block conf: KCNK9 potassium channel inhibitors, confirmation, HEK293 cells, thallium flux, duplicate | inhibition, % at 10 µM | FluxOR thallium flux fluorescence | shares compounds with KCNK9 block | AID 492992, 2010 | 4,900 tested, 43% active;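 active means thallium signal inhibited by more than 5 SD of the compound-free buffer control wells, on both duplicate plates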;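 further: 0% = assay buffer control wells without compound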
Kir21 sel: mouse Kir2.1 channel inhibition, confirmation, selectivity assay for KCNK9 modulator project, cell-based, HEK293, thallium flux | shares compounds with KCNK9 block | Kir2.1 cells, FluxOR thallium flux fluorescence | inhibition, % at 10 µM | 4,900 tested, 4% active;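 active means thallium signal drop more than 5 SD beyond the mean of the no-compound control wells, seen in both duplicate plates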;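 further: signal is fluorescence rise after thallium addition divided by baseline fluorescence; plate controls were assay buffer only for no effect and full block by chlorpromazine control for full effect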
KCNK9 uninduced: thallium flux in non-induced HEK293 cells, confirmation, counter-screen for KCNK9 inhibitor project, cell-based, second counter screen, non-induced KCNK9-HEK293; 4,900 tested, 40% active; inhibition, % at 10 µM; shares compounds with KCNK9 block; FluxOR thallium flux;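 active means thallium signal drop beyond 5 SD of the untreated control mean, on both duplicate plates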;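 further: plate controls were buffer only IC0 wells for no effect and SID17386958 at its maximal inhibitory level for full effect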
Starred values were filed as active, the others as inactive; i = inactive; x = no result shown.

SMILES	Kir21 inh	KCNQ1 block	hERG rescue	KCNQ1 pot	KCNK9 block	KCNK3 inh	KCNK9 block conf	Kir21 sel	KCNK9 uninduced
N#Cc1ccc(S(=O)(=O)N2CCC(C(=O)N3CCN(Cc4ccc5c(c4)OCO5)CC3)CC2)cc1	x	x	x	x	x	i	x	x	x
CSCC[C@H](NC(=O)[C@H](Cc1ccccc1)n1c(=O)[nH]c2ccccc2c1=O)C(=O)N1CCC[C@H]1C(=O)O	-0.52	i	-10	i	i	i	x	x	x
COc1ccc(C(=O)Nc2cccc(NC(=O)c3cccs3)c2)cc1OC	-0.94	i	-7	i	i	i	x	x	x
CCOC(=O)C1CCCN(Cc2cc(=O)oc3cc(C)c(C(C)C)cc23)C1 (centres undefined)	-1.8	i	-11	i	-9.2*	i	52%*	i	42%*
O=C(Cn1cnc(S(=O)(=O)N2CCCC2)c1)Nc1cccc(F)c1	-0.1	i	-4	i	i	i	x	x	x
CCOc1cc(CN2CCN(c3cccc(C(F)(F)F)c3)CC2)ccc1O	-0.96	i	-21	i	i	i	i	i	i
COCCN(C(=O)COC(=O)CCS(=O)(=O)c1ccccc1)c1c(N)n(Cc2ccccc2)c(=O)[nH]c1=O	-1.9	i	-13	i	i	i	x	x	x
COc1ccc(CC(C)N2CCN(c3cccc(C(F)(F)F)c3)CC2)cc1OC (centres undefined)	0.31	i	-5	i	i	i	i	i	i
O=C1/C(=C\c2cccc(O)c2O)SC(=S)N1Cc1ccccc1	0.02	i	0	i	i	i	x	x	x
O=C(CSc1nc(Cc2ccccc2)nc2ccccc12)c1ccc2c(c1)OCCO2	0.88	i	-3	i	-14*	i	57%*	i	34%*
Cc1ccc2c(c1)N(CC(=O)NCCCN1CCCCC1)C(=O)CO2	-0.08	i	-8	i	i	i	x	x	x
CC1=NN(C(N)=S)C(=O)C1N=Nc1cccc(Cl)c1C (centres undefined)	0.2	i	-11	41*	i	i	i	i	i
COc1ccc(N2CCN(S(=O)(=O)c3ccc(OC)cc3)CC2)cc1	-0.92	i	-6	i	i	i	x	x	x
CCOCCCNC(=S)N1CCCN(c2nc3cc(C)c(C)cc3cc2C#N)CC1	-0.15	i	-21	i	i	i	i	i	i
Cc1cc2c(=O)n(Cc3ccco3)c(SCC(=O)N3CCCc4ccccc43)nc2s1	1.7	i	-2	i	i	i	i	i	i
O=C(N/N=C/c1cn(-c2cccs2)nc1-c1ccccc1)c1ccccc1Cl	-0.2	i	-2	i	-10*	i	51%*	i	i
O=C(Nc1cccc2ccccc12)c1cn(-c2ccccc2)nc1-c1cccs1	1.4	i	-12	i	-10*	-9.5*	50%*	i	24%*
CCCCn1c(N)c(N(CCOC)C(=O)CSc2nnc(-c3ccc(F)cc3)n2N)c(=O)[nH]c1=O	-0.73	i	-17	i	i	i	x	x	x
COc1ccc(NC2CCCN(C(=O)CCc3ccccc3F)C2)cc1 (centres undefined)	-1.9	i	-7	i	i	i	i	i	i
Cc1cc(/C=c2\sc3nc4ccccc4n3c2=O)c(C)n1-c1ccc(C(=O)O)cc1	-2.5	i	-31	i	i	i	i	i	i
CN(C)c1cc[n+](CC(=O)Nc2cc(C(F)(F)F)ccc2Cl)cc1	-0.31	i	3	i	i	i	x	x	x
CC(=O)c1ccc(Oc2ccc(C(C)=O)cc2)cc1	1.3	i	-6	i	i	i	x	x	x
CCCCCCn1nc(C(=O)Nc2nc3c(s2)CCCC3)c2ccccc2c1=O	0.73	i	-8	i	-13*	i	58%*	i	i
O=C(/C=C/c1cccc([N+](=O)[O-])c1)NCCSCc1ccc(Cl)cc1	-0.87	i	-12	i	-9*	i	54%*	i	32%*
CSc1nc2sc3c(c2c(=O)[nH]1)CC(C)(C)OC3	-1.6	i	-4	i	i	i	x	x	x
SMILES	Kir21 inh	KCNQ1 block	hERG rescue	KCNQ1 pot	KCNK9 block	KCNK3 inh	KCNK9 block conf	Kir21 sel	KCNK9 uninduced
CN(C)c1ccc(-c2sc(Nc3ccccc3)n[n+]2-c2ccc(F)cc2)cc1	-6.7	i	-44	i	i	i	x	x	x
CC(C)(C)NC(=O)COC(=O)c1ccc(Cl)cc1O	0.58	i	-5	i	i	i	x	x	x
CCOC(=O)n1c(=O)n(Cc2ccc(Cl)cc2Cl)c2ccccc21	0.52	i	-8	i	-17*	i	76%*	i	i
CCOC(=O)c1sc(-c2ccc(OC)cc2)cc1NC(C)=O	0.3	i	-2	i	i	i	i	i	i
COc1ccc(Oc2ccc(C(F)(F)F)cc2NC(=O)c2ccc(F)cc2)cc1	-0.27	6*	-11	i	i	i	i	i	i
O=C(NC(NC1CCS(=O)(=O)C1)C(Cl)(Cl)Cl)c1cccc(Cl)c1 (centres undefined)	-2.3	i	-8	i	i	i	x	x	x
C/C(=N\NC(=O)C(O)c1ccccc1)c1ccc(Br)s1 (centres undefined)	1.1	i	-15	i	i	i	x	x	x
